Hits are enriched below; roughly 2.3% of the tested compounds scored in any of these assays.
KLF5 inhibitor – KLF5 expression inhibitors, primary screen, DLD-1 cells, luminescence; DLD-1 KLF5 promoter-luciferase reporter; inhibition, % at 5 µM; 290,000 compounds, 0.23% hits;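 active = inhibition above a per-plate limit of that plate's mean compound inhibition plus 3 SD, cut at about 60% in these data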;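 note: higher means less KLF5 promoter-driven luciferase light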
HIF act – HIF pathway transcriptional activators, primary screen, cell-based, U2OS HRE-luciferase, luminescence | activation, % at 7.5 µM (by protocol) | U2OS HRE-luciferase reporter; normalized: DMSO 0%, desferrioxamine 100% | 300,000 compounds, 0.32% hits;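 active = mean activation of at least 10% of the iron chelator positive control signal, with at least half of replicates also reaching 10%; inconclusive = mean and replicate majority disagree about reaching 10%; inactive = mean and most replicates under 10%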
Beta cell apopt – inhibitors of cytokine-induced beta cell apoptosis, primary screen, luminescence | INS-1E cytokine-induced death, ATP luminescence, 48 h; percent of positive-control rescue, neutral wells zero | protection from apoptosis, % (no concentration beside the values) | 300,000 compounds, 0.8% hits | AID 435005, 2010;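 active = Every replicate reaches about 75%, or at least half do and their mean reaches it too, limit read from the data; inconclusive = At least half of replicates reach the limit but their mean does not; inactive = Under half of replicates reach the limit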;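 note: higher means more ATP so stronger rescue from cytokine killing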
A1 inh – caspase 3/7 activation in MEF A1-2A-BIM cells, primary screen, A1 inhibitor project, cell-based, luminescence, HTS; Caspase-Glo 3/7 luminescence, 3 h; percent of clofoctol response, vehicle zero; caspase activation, % (no concentration beside the values); 330,000 compounds, 0.066% hits; AID 2462, 2010;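 active = over half of replicate activation scores above 10%, or exactly half above 10 with the replicate mean above 10; inconclusive = replicate mean below 10 yet half the replicates above 10; inactive = over half of replicates below 10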
T cruzi repl – inhibitors of intracellular T. cruzi growth, primary screen, luminescence, NIH3T3 host cells; T. cruzi beta-gal in NIH3T3, 90 h; inhibition, % (test concentration not listed); 300,000 compounds, 1.4% hits;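 active = mean inhibition across valid replicates above about 55%, limit read from the data; inconclusive = mean below that limit but half or more replicates reach it; inactive = mean below it, under half of replicates reach it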;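 note: signal also drops with host cell toxicity which is not excluded here; higher percent means less beta-gal luminescence so fewer parasites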
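System: NIH/3T3 fibroblasts plus reporter T. cruzi. Medium: DMEM plus 2% FBS. Probe or stimulus: 5000 reporter trypomastigotes per well. Compound: single 50 nL compound addition per well in DMSO. Incubation: co-culture of at least 90 h after 3 h attachment. Detection: GalScreen β-gal luminescence, detergent lysis, 60 min. Evaluation: parasite load inhibition, %.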
A number is an active result; n = inactive; u = inconclusive; x = not tested or not shown.

SMILES	KLF5 inhibitor	HIF act	Beta cell apopt	A1 inh	T cruzi repl
COc1ccc(OCC(=O)N2CCCC(N3CCN(c4ccccc4C)CC3)C2)cc1 (stereo not drawn)	n	n	n	n	n
C=C(C)[C@@]12OC3(c4ccccc4)O[C@@H]1C1[C@@H]4O[C@]4(CO)[C@@H](O)[C@]4(O)C(=O)C(C)=C[C@H]4[C@@]1(O3)[C@H](C)[C@H]2OC(=O)/C=C/C=C/c1ccccc1 (stereo partly drawn)	x	n	n	n	57
COc1ccccc1CNCCc1ccc(F)cc1	n	n	n	n	n
CCCCCCCCCCCCCCCC[N+](C)(C)C	x	n	117	n	n
CN(C)S(=O)(=O)c1cccc(C(=O)N2CCC(C(=O)O)(c3ccccc3)CC2)c1	n	n	n	n	n
COC1=CC(=O)[C@]2(C=C1OC)OC[C@@H]1Oc3c(ccc4c3C=CC(C)(C)O4)C(=O)[C@@H]12	x	x	126	n	x
CCN(CC)CCNCc1nc2ccccc2c(=O)n1-c1ccc(F)cc1	n	60	n	n	n
CCOC(=O)c1ccccc1C(=O)OCC	x	n	n	n	n
CCOc1ccc([N+](=O)[O-])cc1CNCCc1ccccc1	n	n	n	n	n
CN(CCc1nnc(N)s1)[N+](=O)[O-]	n	n	n	n	n
CN1C2CCC1/C(=C/c1ccccn1)C(=O)/C2=C\c1ccccn1	n	x	100	u	x
COc1ccc(NC2=NCCCS2)cc1OC	n	n	n	n	n
COc1ccc2c(C)c(CC(=O)N3C[C@H]4C[C@@H](C3)c3cccc(=O)n3C4)c(=O)oc2c1C	n	n	n	n	n
CC(=O)Nc1ccccc1C(=O)C(=O)Nc1cccc(C(=O)N2CCC3(CC2)OCCO3)c1	n	n	n	n	n
Fc1ccccc1N1CCN(Cc2c(F)cccc2F)CC1	n	n	n	n	n
COC(=O)C1=C(c2ccc(OC(F)(F)F)cc2)C[C@@H]2CC[C@H]1N2C(=O)N1CCOCC1	x	x	n	n	x
COc1ccc(N2CCN(C(CNC(=O)Oc3ccccc3)c3cccnc3)CC2)cc1 (stereo not drawn)	n	n	n	n	62
O=[N+]([O-])c1ccc(CNCCc2ccccc2)cc1	n	n	n	n	59
O=[N+]([O-])c1ccc(C[n+]2c(-c3ccccc3)cc(-c3ccccc3)cc2-c2ccccc2)cc1	x	n	n	n	n
Cc1c(Br)c(=O)oc2cc(OCC(=O)N3C[C@H]4C[C@@H](C3)c3cccc(=O)n3C4)ccc12	n	n	n	n	n
CNC(=S)N1CCn2cccc2C1c1cccnc1 (stereo not drawn)	n	n	n	n	n
C=CCn1cc(C=C2C(=O)N(C)C(=O)N(C)C2=O)c2ccccc21	n	n	n	n	n
CN1CCc2cc3c(c4c2C1Cc1ccccc1-4)OCO3 (stereo not drawn)	n	n	88	n	n
COP(=O)(/C=C(\Cl)c1ccccc1)/C=C(\Cl)c1ccccc1	n	n	n	n	n
O=C(NCC(c1cccnc1)N1CCN(c2ccccc2F)CC1)Oc1ccccc1 (stereo not drawn)	n	n	n	n	65
SMILES	KLF5 inhibitor	HIF act	Beta cell apopt	A1 inh	T cruzi repl
Cc1cccc(C(=O)Nc2ccc3c(c2)CC2(C(=O)N(C)C(=O)N(C)C2=O)C2CCCN32)c1 (stereo not drawn)	n	n	n	n	n
CCCCNC(=S)N1CCn2cccc2C1c1cccnc1 (stereo not drawn)	n	n	n	n	65
COc1cccc(CCNCc2cccc(C(F)(F)F)c2)c1	n	n	n	n	64
COc1cc(C)cc(CN2CC=C(c3ccccc3)CC2)c1O	n	n	n	n	n
CCOC(=O)c1ccc(-[n+]2c(-c3ccccc3)cc(-c3ccccc3)cc2-c2ccccc2)cc1	x	n	123	n	65
c1ccc2sc(C3CCNCC3)nc2c1	n	n	n	n	64
CCC1(CC)C(=O)N(Cc2ccccc2)C(=O)N(Cc2ccccc2)C1=O	n	n	n	n	61
CCOP(=O)(Cc1cc(C(C)=O)c(C)o1)OCC	n	n	n	n	n
CCOC(=O)c1cccc(-[n+]2c(-c3ccccc3)cc(-c3ccccc3)cc2-c2ccccc2)c1	x	n	135	n	n
